Bioassay records deposited in PubChem BioAssay by several laboratories.
MT stabilizer = microtubule stabilizers in HeLa cells, primary screen, imaging, high-content imaging | % tubulin-high responders, % at 10 µM | 200,000 compounds, 0.83% hits | HeLa tubulin immunostaining HCS, 24 h; share of cells brighter than vehicle mean+2SD;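 active = plate Z-score above 3 for both tubulin-high and condensed-nucleus cell shares, with cell loss under 80%, at 10 µM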;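 also: anti alpha tubulin signal scored within the nucleus-defined area of each cell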
ROMK primary = ROMK potassium channel modulators, primary screen, cell-based, thallium flux, MLSMR library | ATP-sensitive inward rectifier potassium channel 1 (Homo sapiens), P48048 | Tet-inducible ROMK, thallium flux fluorescence; actives lie on both sides | B-score at 10 µM | 130,000 compounds, 2% hits | AID 1918, 2009;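 active = signal ratio slope over the read window, or its plate-corrected B-score, at least 3 SD from the plate mean, either direction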;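 also: B-score of the F/F0 ratio slope over 7 to 12 s after thallium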
Target sequence (P48048 whole entry, looked up): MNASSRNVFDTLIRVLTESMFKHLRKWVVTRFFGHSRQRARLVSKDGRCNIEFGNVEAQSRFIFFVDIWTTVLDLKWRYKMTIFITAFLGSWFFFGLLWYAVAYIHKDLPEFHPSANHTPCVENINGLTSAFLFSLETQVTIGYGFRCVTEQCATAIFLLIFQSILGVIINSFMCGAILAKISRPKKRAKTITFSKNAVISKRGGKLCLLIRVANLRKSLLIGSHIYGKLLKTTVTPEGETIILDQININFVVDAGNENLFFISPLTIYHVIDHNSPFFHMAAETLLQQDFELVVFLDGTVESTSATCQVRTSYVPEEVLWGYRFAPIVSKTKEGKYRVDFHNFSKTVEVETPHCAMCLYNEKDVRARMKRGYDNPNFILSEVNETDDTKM
Insulin prom inh = inhibitors of insulin promoter-driven GFP, primary screen, imaging, TRM-6 cells, eGFP reporter, cell count; AID 1273, 2008; inhibition, % at 2 µM; reporter expression induced with tamoxifen; 130,000 compounds, 0.9% hits;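 active = inhibition above the mean plus 3 SD, with well images judged a real hit on visual review, cut at about 60% in these data, passing the limit was not always enough; inconclusive = inhibition over the cutoff but images rejected on review; inactive = inhibition not above the cutoff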
b-catenin transl = modulators of beta-catenin nuclear translocation, primary screen, imaging, HeLa cells, immunofluorescence, high-content; nuclear translocation activity, % at 5 µM; 190,000 compounds, 0.3% hits;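 active = nuclear translocation activity above 50% at 5 µM, with a well cell count of 50 or more; inconclusive = wells under 50 cells across six images, flagged as toxic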;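 also: per-cell ratio of nuclear to cytoplasmic median beta-catenin stain intensity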
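Assay system: human HeLa cells, native beta-catenin; doses: 5 µM primary, 0.02–20 µM confirmation; incubation: compound treatment 24 h, 37°C, 5% CO2; technique: fluorescence imaging of beta-catenin antibody stain plus DAPI; measure: % activation, nuclear-to-cytoplasmic median beta-catenin signal ratio per cell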
HSV augment = enhancers of HSV replication in host cells, fold increase, host cell viability. HSV replication augmentation in cells. maximum fold increase. 220,000 compounds, 0.005% hits; in the data active = maximum fold increase above about 1.5; inconclusive = no clear call, values can overlap the other calls; tested in PC3 cells
Hits are given with their value; – = inactive; ? = inconclusive; · = no result shown. This is a sample that favours compounds with a hit; in the whole collection about 2.4% have one here.

SMILES	MT stabilizer	ROMK primary	Insulin prom inh	b-catenin transl	HSV augment
CN(C)C(=O)C1C2NC(=S)N(c3ccccc3)C1(C)Oc1ccccc12 (stereo unspecified)	–	–	–	·	–
O=C(Cc1ccc(Cl)cc1)Nc1ccc(-c2cc3ccccc3oc2=O)c(Cl)c1	–	–	·	102	–
COc1ccc(-c2c(C#N)c(N)nc3c2CCc2ccccc2-3)cc1OC	34	·	–	·	–
COc1cc2c(cc1NC(=S)Nc1cccc3ccccc13)oc1ccccc12	–	1.4	–	–	–
N#CC1=C(N)NC(SCc2ccc(F)cc2)=C(C#N)C12CCCCC2	47	–	–	·	–
CC(=O)Nc1ccccc1N(C)S(=O)(=O)c1ccc(C)cc1	47	·	·	–	–
CC(=O)N1CCN(c2nc3cc4c(cc3nc2NS(=O)(=O)c2ccccc2)OCCO4)CC1	–	·	·	–	–
Cc1ccc(N2CCN(S(=O)(=O)N3CCCCC3)CC2)cc1Cl	–	–	70.3	–	–
S=c1[nH]c(-c2ccccc2)cn1/N=C/c1ccccc1Br	–	–	·	–	–
Cc1cc(N2CCN(Cc3cn(C)nc3-c3cccc(Cl)c3)CC2)cc(C)n1	–	–	·	73	–
CCOc1nsc(OCC)n1	·	·	·	–	–
CCOc1cc(CNCCc2ccc(S(N)(=O)=O)cc2)ccc1OCc1ccc(Cl)cc1	–	–	·	–	–
CC(=O)N1/C(=C/c2ccc(N(C)C)cc2)C(=O)c2ccccc21	20	·	–	–	–
O=c1c2ccccc2nnn1COc1cccc(Cl)c1	–	–	·	–	–
CC1Cc2ccccc2N1C(=S)NC(=O)C1(C)CC1(Cl)Cl (stereo unspecified)	–	13	–	–	–
O=C(Nc1cccc(S(=O)(=O)Nc2ccc(Cl)cc2)c1)c1ccc(Cl)nc1	–	·	·	–	–
O=C(NC(=S)Nc1cccc(Cl)c1N1CCCCC1)c1ccco1	39	·	–	–	–
CCOC(=O)Cn1nnnc1C(C(C)C)N(Cc1cccs1)Cc1cc2cc(C)ccc2[nH]c1=O (stereo unspecified)	–	–	–	–	–
Cc1ccc2nc(SCC(=O)Nc3cc(C(F)(F)F)ccc3N3CCOCC3)[nH]c2c1	21.9	–	–	·	–
O=C(/C=C/c1ccccc1Cl)Nc1ccc(Cl)cn1	–	–	·	–	–
CCc1nnc(NC(=O)CSc2nnc(Cc3cc(=O)[nH]c(=O)[nH]3)n2-c2ccc(OC)cc2)s1	–	–	77.8	–	–
COC(=O)CCc1nc2cc(Cl)ccc2n(Cc2ccccc2)c1=O	–	–	·	–	–
O=C(CNc1cc(S(=O)(=O)N2CCOCC2)ccc1N1CCCC1)N1CCc2ccccc21	–	–	–	–	–
COc1ccccc1C(=O)N1CCN(c2cccc(Cl)c2)CC1	31	–	·	56	–
CC(C)CN(C(=O)c1cc2ccccc2o1)c1c(N)n(CC(C)C)c(=O)[nH]c1=O	–	·	·	–	–
SMILES	MT stabilizer	ROMK primary	Insulin prom inh	b-catenin transl	HSV augment
COc1ccccc1N1CCN(c2ncnc3c2oc2ccccc23)CC1	27	–	·	74	–
O=C(O)c1ccc(N=NNc2cccc([N+](=O)[O-])c2)cc1	–	–	–	–	–
Cc1cc(S(=O)(=O)NC2CCCCC2)ccc1OCC(=O)N1CCOCC1	–	–	–	·	–
Cc1ccc(O)c(CC(C)C)n1	–	·	84	–	–
COc1ccc(S(=O)(=O)NCC2CCCN(Cc3ccccc3C)C2)cc1 (stereo unspecified)	–	–	·	–	–
Oc1ccc(Nc2nc(N3CCCC3)c3ccccc3n2)cc1	–	-4.8	·	–	–
O=C(COc1ccccc1F)NC12CC3CC(CC(C3)C1)C2	·	·	·	–	–
COc1cccc(C2=Nn3c(nnc3-c3ccccc3O)SC2)c1	–	·	–	–	–
COc1ccccc1-n1c(SCC(=O)Nc2cccc(C)c2)nc2c(c1=O)SCC2	–	·	·	·	–
CCCOc1ccc(C(=O)Nc2nc(C)c(Cc3ccc4c(c3)OCO4)s2)cc1	–	–	–	–	–
Cc1nc(SCC(=O)Nc2ccc3c(c2)OCO3)c(C#N)c2c1CCCC2	–	–	·	–	–
CC1CCCN(C(=O)CN2CCC(c3nc4ccc(Cl)cc4[nH]3)CC2)C1 (stereo unspecified)	·	·	·	–	–
Cc1ccc(Nc2ncccc2C(N)=O)cc1	–	–	–	–	–
O=S(=O)(Nc1ccc(S(=O)(=O)N2CCCCCC2)cc1)c1cccs1	–	·	85.7	·	–
COc1ccc(C2CC(=O)Oc3c(C(CCN4CCCCC4)c4ccc(N(C)C)cc4)c(OC)cc(OC)c32)cc1 (stereo unspecified)	·	·	·	–	–
Cc1c(NC(=S)SCc2ccccc2)c(=O)n(-c2ccccc2)n1C	–	–	–	–	–
Cc1ccc(NC(=O)c2ccc(Cl)cc2[N+](=O)[O-])nc1	36.4	–	·	–	–
COc1ccc(Cn2c(=O)c3cccnc3n(Cc3ccc([N+](=O)[O-])cc3)c2=O)cc1	–	2.8	·	–	–
O=C(O)CS(=O)CC(=O)Nc1cccc(C(F)(F)F)c1 (stereo unspecified)	–	–	–	–	–
O=C1COC(c2ccccc2)C2CCCCN12 (stereo unspecified)	–	–	–	·	–
CCCn1c(SCC(=O)NCc2ccc(Cl)cc2)n[nH]c1=O	–	–	·	–	–
CC12CCC(C(=O)N(CSC(=S)N/N=C\c3ccccc3)C1=O)C2(C)C (stereo unspecified)	–	·	76	·	·
O=C(c1cccc(F)c1)N1CCN(c2cccc(Cl)c2)CC1	21	·	·	·	–
Cc1cc(C)cc(-n2c(C)cc(/C=N/NC(=O)c3ccncc3)c2C)c1	–	–	·	–	–
O=C1NC2=C(CCc3ccccc32)C(c2ccccc2)N1 (stereo unspecified)	–	–	61	–	–
SMILES	MT stabilizer	ROMK primary	Insulin prom inh	b-catenin transl	HSV augment
COC(=O)c1cnc(Oc2ccc(NC(=O)NC(=O)c3ccccc3Cl)cc2)cc1C(F)(F)F	·	·	·	–	–
O=C(N/N=C/c1ccc2c(c1)OCO2)c1sc2cccc(Cl)c2c1Cl	21.8	·	–	–	–
Cc1ccccc1C(=O)NC1CCN(C(=O)N2CCOCC2)CC1	–	–	75	–	–
COc1ccc(-c2c3c(=O)n(C)c(=O)n(C)c3cn2Cc2cccnc2)cc1	–	–	73	–	–
CN(/N=C/c1cccnc1)c1cnc2ccccc2n1	–	–	78	–	–
Cc1sc2nc(CSc3ccc([N+](=O)[O-])c(C(F)(F)F)c3)[nH]c(=O)c2c1C	–	–	–	–	–
Cc1ccc(NCc2nnc(SCC(=O)Nc3cccc(O)c3)n2CC2CCCO2)c(C)c1 (stereo unspecified)	–	·	·	–	–
Cn1c(SCC(=O)O)nnc1C1CCCCC1	–	·	83	–	–
COc1cccc(C2NC(=S)NC(C)=C2C(=O)c2ccccc2)c1OC (stereo unspecified)	23.7	–	–	132.0	–
CC(NC(=O)C(NC(=O)C1CCCN1C(=O)OC(C)(C)C)C(C)C)C(N)=O (stereo unspecified)	–	·	–	–	–
COc1ccc(/C=N/NC(=O)c2cccnc2)cc1CN1CCOCC1	·	·	·	–	–
CCOC(=O)c1c(C)n(C)c2ccc(OC)c(NC(=O)CN3CCSCC3)c12	–	–	–	–	–
